Measured values published in PubChem BioAssay.
Records with an inconclusive call do not appear. Calls of active or inactive are those of the source.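 Rule for the calls, unless noted: active = viability at or below 27.92% in each of two runs, the all-compound median minus 4 SD; inconclusive = no clear call, values can overlap the other calls; inactive = the rest.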

Experiments:
[1] = OD615 S. cerevisiae growth inhibition, permissive medium, pilot counter-assay, permissive growth control for S. cerevisiae lifespan shortening project (AID 705;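 active = growth inhibition above 25% in both replicates, a cutoff set 3 SD above the mean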); conditions: OD615, 24 h, at 10 µM, active compounds read high
In short: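 System: engineered DeaD yeast; Medium: permissive raffinose/galactose medium; Compound dosing: 10 µM single dose, 0.25% DMSO; Incubation: 4 h cell pre-growth, 24 h exposure at 30 °C; Technique: OD at 615 nm; Evaluation: growth inhibition from lowered OD615 after 24 h.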

[2] = Restrictive medium S. cerevisiae growth inhibition, OD615, pilot screen of yeast lifespan reduction project, restrictive growth control (AID 706;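 active = growth inhibition above a set limit, 3 SD over mean compound inhibition, in both replicates, cut at about 43% in these data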;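 note: modified DeaD lifespan yeast strain shifted to restrictive glucose medium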); conditions: OD615, 48 h, at 10 µM, active compounds read high
In short: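 Material: modified S. cerevisiae; buffer or medium: CSMM-D glucose medium; doses: one concentration, 10 µM final, 0.25% DMSO; incubation: 48 h compound exposure at 30 °C; detection: optical density at 615 nm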

[3] = viability gain of MRP-1-high H69AR cells under doxorubicin, pilot screen, MRP-1 activator project, CellTiter-Glo, duplicate (AID 807;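 active = viability increase at or above a cutoff of the median across tested compounds plus 3 SD, cut at about 8.5% in these data, passing the limit was not always enough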;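 note: compound pretreatment 18-22 h then 72 h combined with doxorubicin; 0% = doxorubicin alone and 100% = vehicle without doxorubicin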); conditions: H69AR viability with doxorubicin, CellTiter-Glo luminescence; at 10 µM; active compounds read high
[4] = growth suppression of beta-catenin knockout HCT116, pilot screen, human colon tumor cells (AID 823;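 active = cell viability at or below a set limit in both duplicate runs, the limit being the all-compound median minus 4 SD, cut at about 23% in these data, passing the limit was not always enough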;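 note: 0% = wells killed by 20 µM Hyamine and 100% = untreated DMSO cell wells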); conditions: CellTiter-Glo, 60 h, at 10 µM, active compounds read low
[5] = growth suppression of PTEN-deleted HCT116, pilot screen, cell-based, HCT116 clonal line, CellTiter-Glo (AID 824); conditions: 60 h, at 10 µM, active compounds read low;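 note: 0% = 20 µM Hyamine control and 100% = vehicle cell control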
[6] = inhibitors of the yeast RAM network, pilot screen, dse1pr::URA3 reporter, 5-FOA selection (AID 869;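 active = inhibition over a set limit, the all-compound mean plus 3 SD, in both replicate runs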;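 note: 0% = DMSO wells with no growth and 100% = 10 µM 1-NA-PP1 with full growth; RAM network block rescues cells from 5-FOA so hits raise OD615 growth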); conditions: S. cerevisiae dse1pr::URA3 5-FOA growth, OD615, 2 d; at 10 µM; active compounds read high; strain carries analog-sensitive mutant Cbk1 kinase
[7] = RAM signaling pathway blockade in yeast – S. cerevisiae, Pdr1DBD-CYC8 efflux-inhibited sensitized strain, primary screen (AID 1298;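 active = RAM network inhibition above 8.4% in each of two replicates, 3 SD over the compound average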;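 note: 0% = DMSO untreated cells without growth and 100% = 10 µM 1-NA-PP1 full growth; higher means more yeast growth rescued from 5-FOA killing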); conditions: S. cerevisiae cbk1-as DSE1-URA3 strain, 5-FOA growth OD615, 2 d; at 50 µM; active compounds read high

CCCc1cc(C(=O)Nc2cccc(C(C)=O)c2)no1
inactive: growth inhibition [1] -4.86% | growth inhibition [2] 1.98% | viability increase [3] 0.44% | viability [4] 104% | viability [5] 92.3% | inhibition [6] 1.75% | RAM network inhibition [7] 2.91%

CC(=O)c1cccc(NC(=O)Cn2cc3c(n2)CCCC3)c1
inactive: growth inhibition [1] -3.74% | growth inhibition [2] -0.095% | viability increase [3] -3.04% | viability [4] 97.5% | viability [5] 96.7% | inhibition [6] 0.1% | RAM network inhibition [7] 2.14%

COc1ccc(C2C(C(=O)NCc3ccccn3)c3ccccc3C(=O)N2C)cc1OC (configuration not stated)
inactive: growth inhibition [1] -4.72% | growth inhibition [2] -0.835% | viability increase [3] -0.8% | viability [4] 101% | viability [5] 101% | inhibition [6] 1.01% | RAM network inhibition [7] 0.74%

Cc1cc(NC(=O)CSc2nc3c(c(=O)n2-c2ccccc2)SC(C)C3)no1 (configuration not stated)
inactive: growth inhibition [1] -3.02% | growth inhibition [2] -11.7% | viability increase [3] -2.58% | viability [4] 93% | viability [5] 91.2% | inhibition [6] 4.66% | RAM network inhibition [7] 1.22%

CN(C)c1nc(-c2ccccc2)c2cnn(Cc3ccccc3)c2n1
inactive: growth inhibition [1] -12.5% | growth inhibition [2] -3.25% | viability increase [3] -4.48% | viability [4] 83.8% | viability [5] 75.9% | inhibition [6] 1.59% | RAM network inhibition [7] 6.82%

O=C(O)C1(P(=O)(c2ccccc2)c2ccccc2)CCC1
inactive: growth inhibition [1] -13.9% | growth inhibition [2] -5.79% | viability increase [3] -0.11% | viability [4] 99.6% | viability [5] 99.3% | inhibition [6] 1.34% | RAM network inhibition [7] 3.04%

CC(=O)Oc1c2occc2cc2ccc(=O)oc12
inactive: growth inhibition [1] -10.4% | growth inhibition [2] -1.74% | viability increase [3] -2.14% | viability [4] 92.7% | viability [5] 90.5% | inhibition [6] 0.425% | RAM network inhibition [7] -1.95%

Clc1cccc(CSc2nnc(-c3ccccn3)n2Cc2ccco2)c1
inactive: growth inhibition [1] -8.18% | growth inhibition [2] 21.1% | viability increase [3] -1.98% | viability [4] 71.4% | viability [5] 75.3% | inhibition [6] 1.69% | RAM network inhibition [7] 12.3%

COC(=O)c1c(NC(=O)CCN2CCOCC2)sc2c1CCCC2
inactive: growth inhibition [1] -1.47% | growth inhibition [2] -2.81% | viability increase [3] -6.91% | viability [4] 88.4% | viability [5] 89.7% | inhibition [6] 0.935% | RAM network inhibition [7] 4.32%

CCOC(=O)c1c(C)[nH]c(C(=O)CSc2nnnn2-c2ccccc2)c1C
inactive: growth inhibition [1] -7.16% | growth inhibition [2] -0.165% | viability increase [3] -1.88% | viability [4] 100% | viability [5] 93.4% | inhibition [6] 2.31% | RAM network inhibition [7] 1.57%

OCCN1CCN(Cc2cccc(Oc3ccc(Cl)cc3)c2)CC1
inactive: growth inhibition [1] -4.24% | growth inhibition [2] -1.81% | viability increase [3] -3.74% | viability [4] 63.2% | viability [5] 73.1% | inhibition [6] 2.6% | RAM network inhibition [7] -0.21%

CC(c1cccnc1)N(C(=O)Nc1ccccc1)C1CCCCC1 (configuration not stated)
inactive: growth inhibition [1] -1.48% | growth inhibition [2] -10.8% | viability increase [3] -2.35% | viability [4] 92.1% | viability [5] 91.6% | inhibition [6] 1.96% | RAM network inhibition [7] 5.08%

O=C(CCNS(=O)(=O)c1cccc2nonc12)NCCc1ccc(Cl)cc1
inactive: growth inhibition [1] -2.56% | growth inhibition [2] -9.13% | viability increase [3] 5.07% | viability [4] 90% | viability [5] 101% | inhibition [6] -0.08% | RAM network inhibition [7] 3%

Cn1c(NC(=O)c2ccc(F)c(F)c2)cc(=O)n(C)c1=O
inactive: growth inhibition [1] -2.93% | growth inhibition [2] -3.23% | viability increase [3] -1.64% | viability [4] 95.7% | viability [5] 93.4% | inhibition [6] 0.925% | RAM network inhibition [7] 0.81%

O=C(O)c1ccccc1C(=O)NCc1ccccc1
inactive: growth inhibition [1] -7.18% | growth inhibition [2] -15.6% | viability increase [3] 1.13% | viability [4] 99.3% | viability [5] 100% | inhibition [6] 0.27% | RAM network inhibition [7] 1.13%

O=C(c1ccc(CS(=O)(=O)c2ccc(Br)cc2)o1)N1CCCCCC1
inactive: growth inhibition [1] -9.29% | growth inhibition [2] -18.8% | viability increase [3] -2.25% | viability [4] 87.9% | viability [5] 92.2% | inhibition [6] 0.185% | RAM network inhibition [7] 9.94%

CCOC(=O)CC(=O)Nc1ccc(C(=O)OCC)cc1
inactive: growth inhibition [1] 4.17% | growth inhibition [2] 7.02% | viability increase [3] 1.09% | viability [4] 101% | viability [5] 105% | inhibition [6] 1.54% | RAM network inhibition [7] 4.84%

CCC(C)NC(=O)CCCCCn1c(=O)[nH]c2cc(OC)c(OC)cc2c1=O (configuration not stated)
inactive: growth inhibition [1] -18.5% | growth inhibition [2] -7.55% | viability increase [3] -2.36% | viability [4] 88% | viability [5] 93% | inhibition [6] 0.065% | RAM network inhibition [7] 2.96%

CCOC(=O)C1CCCN(c2c(NCCCN3CCCC(C)C3)c(=O)c2=O)C1 (configuration not stated)
inactive: growth inhibition [1] 3.9% | growth inhibition [2] 3.15% | viability increase [3] -0.04% | viability [4] 99.1% | viability [5] 94.4% | inhibition [6] 2.96% | RAM network inhibition [7] -0.87%

O=C(CN1CCN(Cc2ccccc2Cl)C1=O)NCC1CCCO1 (configuration not stated)
inactive: growth inhibition [1] 4.72% | growth inhibition [2] -0.62% | viability increase [3] -2.68% | viability [4] 97.2% | viability [5] 95.5% | inhibition [6] 0.35% | RAM network inhibition [7] 1.49%

CC(C)Sc1oc(-c2ccco2)nc1S(=O)(=O)c1ccc(F)cc1
inactive: growth inhibition [1] -5.61% | growth inhibition [2] -0.07% | viability increase [3] -2.29% | viability [4] 94% | viability [5] 89.8% | inhibition [6] 1.54% | RAM network inhibition [7] 6.36%

CCOC(=O)C1=C(Nc2cccc(Cl)c2)OCC1=O
inactive: growth inhibition [1] -17.9% | growth inhibition [2] 3.65% | viability increase [3] -1.85% | viability [4] 102% | viability [5] 99% | inhibition [6] 2.21% | RAM network inhibition [7] 4.51%

CS(=O)(=O)N1CCN(c2nc(-c3ccccc3)cs2)CC1
inactive: growth inhibition [1] 10.1% | growth inhibition [2] 3.18% | viability increase [3] 0.2% | viability [4] 99.9% | viability [5] 94.4% | inhibition [6] -0.535% | RAM network inhibition [7] -0.16%

Cc1ccc(C(=O)COC(=O)c2cnccn2)cc1
inactive: growth inhibition [1] -15.1% | growth inhibition [2] -10.8% | viability increase [3] -1.61% | viability [4] 104% | viability [5] 97.8% | inhibition [6] 2.19% | RAM network inhibition [7] 1.61%

O=C(O)CSCC(=O)c1ccccc1
inactive: growth inhibition [1] -6.96% | growth inhibition [2] -1.74% | viability increase [3] 0.58% | viability [4] 107% | viability [5] 101% | inhibition [6] 1.15% | RAM network inhibition [7] -0.89%

COc1ccc(CC(=O)c2ccc(O)cc2O)cc1OC
inactive: growth inhibition [1] -6.46% | growth inhibition [2] -7.7% | viability increase [3] -3.53% | viability [4] 95.6% | viability [5] 89.2% | inhibition [6] 1.26% | RAM network inhibition [7] 2.27%

CC(C)N(Cc1nc(-c2ccccc2)no1)C(=O)Cc1ccccc1
inactive: growth inhibition [1] -14.4% | growth inhibition [2] -16.3% | viability increase [3] -2.2% | viability [4] 87.1% | viability [5] 79.3% | inhibition [6] -0.4% | RAM network inhibition [7] 2.86%

Cc1oc(-c2cccs2)nc1CS(=O)CC(=O)NC1CCCCCC1 (configuration not stated)
inactive: growth inhibition [1] 11.3% | viability increase [3] -2.99% | viability [4] 75.4% | viability [5] 84.5% | inhibition [6] -0.045% | RAM network inhibition [7] -1.22%
active: growth inhibition [2] 51.7%

Cc1c(Nc2nc3ccccc3nc2N2CCN(c3ccccc3)CC2)c(=O)n(-c2ccccc2)n1C
inactive: growth inhibition [1] -2.84% | growth inhibition [2] -9.73% | viability increase [3] -4.8% | viability [4] 69% | viability [5] 70.6% | inhibition [6] 0.73% | RAM network inhibition [7] 5.41%

COc1ccccc1-n1c(CNC(=O)c2ccco2)nnc1SCC(=O)Nc1nccs1
inactive: growth inhibition [1] -0.655% | growth inhibition [2] -2.6% | viability increase [3] -5.08% | viability [4] 77.4% | viability [5] 66.2% | inhibition [6] 1.09% | RAM network inhibition [7] 1.25%

Cc1ccc(CN2CCNC(=O)C2CC(=O)O)o1 (configuration not stated)
inactive: growth inhibition [1] -8.29% | growth inhibition [2] 2.8% | viability increase [3] -0.83% | viability [4] 105% | viability [5] 104% | inhibition [6] 1.5% | RAM network inhibition [7] 2.4%

O=C1c2ccccc2C(Nc2cccnc2)N1Cc1ccc2c(c1)OCO2 (configuration not stated)
inactive: growth inhibition [1] 7.46% | growth inhibition [2] 3.33% | viability increase [3] -2.21% | viability [4] 94.1% | viability [5] 104% | inhibition [6] 0.205% | RAM network inhibition [7] 1.74%

CCN1CCN(Cc2ccc(NC(=O)Nc3ccc(OC)cc3)cc2)CC1
inactive: growth inhibition [1] 5.68% | growth inhibition [2] 1.98% | viability increase [3] 0.19% | viability [4] 104% | viability [5] 108% | inhibition [6] 2.09% | RAM network inhibition [7] 1.09%

CCC(Sc1nc(C)cc(=O)[nH]1)C(=O)Nc1sc2c(c1C#N)CCCC2 (configuration not stated)
inactive: growth inhibition [1] -14% | growth inhibition [2] -12.3% | viability increase [3] -3.49% | viability [4] 92.9% | viability [5] 91.4% | inhibition [6] 2.01% | RAM network inhibition [7] 6.25%

O=C(CSc1ncnc2c1oc1ccccc12)NC1CCCCC1
inactive: growth inhibition [1] -5.42% | growth inhibition [2] 3.17% | viability increase [3] -0.15% | viability [4] 95% | viability [5] 85.3% | inhibition [6] 1.92% | RAM network inhibition [7] 4.21%

N#Cc1nc(-c2ccccc2F)oc1NCc1ccccc1
inactive: growth inhibition [1] -4.66% | growth inhibition [2] 11.3% | viability increase [3] 1.59% | viability [4] 107% | viability [5] 90.5% | inhibition [6] 1.98% | RAM network inhibition [7] 3.96%
